Experimental findings from ChEMBL document CHEMBL2057186, “Application of the bicyclo[1.1.1]pentane motif as a nonclassical phenyl ring bioisostere in the design of a potent and orally active γ-secretase inhibitor” (J Med Chem, 2012) are described below.

Values after ≈ are worked out from the molar mass of the structure shown.

What is called efflux ratio is the permeability from basolateral to apical divided by that in the opposite direction, in the common usage. By Papp A→B is commonly meant how fast a substance crosses the layer from the apical side. Broadly, the IC50 is the midpoint of a concentration-inhibition curve.

The subject of one data set is P-gp. Description: Efflux ratio of apparent permeability from basal to apical side to apical to basal side of MDCK cells expressing human P-gp. The format is ADME, cell-based, Canis lupus familiaris. The following applies: dog, MDCK-MDR1. Summed up: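 Monolayers were MDCK cells transfected with the human P-glycoprotein (MDR1) gene. Permeability was measured basolateral-to-apical and apical-to-basolateral, and the BA/AB ratio was reported.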

A short description of data set [1]: Kinetic solubility of the solubility of the compound at pH 6.5. The format is physicochemical. The following applies: buffer, read-out: Kinetic_solubility. Summed up:
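Kinetic solubility was measured in aqueous buffer at pH 6.5.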

Data set [2] can be described thus: Apparent permeability from apical to basal side of dog RRCK cells. The format is ADME, cell-based, Canis lupus familiaris, MDCKII-LE. Particulars: MDCK. Summed up: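 Absorptive (A to B) permeability was measured in RRCK cells, a Madin–Darby canine kidney subline isolated for low transporter activity. It estimates intrinsic passive permeability.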
In the next data set the target is Gamma-secretase. Description: Inhibition of gamma secretase-mediated amyloid beta42 production in human H4 cells expressing human wild-type APP.
The species entered for another data set is Homo sapiens. Description: Selectivity for human gamma-seretase over notch signalling protein.

For `N#Cc1ccc(CN([C@H](CCC(F)(F)F)C(N)=O)S(=O)(=O)c2ccc(Cl)cc2)c(F)c1`, in the data set on P-gp, the efflux ratio was 1.71. Also, in data set [1], the solubility kinetic amounted to 6.8 µM (≈ 3.25 µg/mL). Moreover, the Papp A→B in data set [2] came to 18.7 ×10⁻⁶ cm/s. The compound also registered an IC50 on Gamma-secretase of 0.00177 µM.

With `N#C[C@H]1C[C@H](CN([C@H](CCC(F)(F)F)C(N)=O)S(=O)(=O)c2ccc(Cl)cc2)C1`, the Papp A→B in data set [2] was 24.9 ×10⁻⁶ cm/s. The IC50 at Gamma-secretase amounted to 0.0164 µM.

Consider `C[C@]1(C#N)C[C@@H](CN([C@H](CCC(F)(F)F)C(N)=O)S(=O)(=O)c2ccc(Cl)cc2)C1`, for which the Papp A→B in data set [2] is 25.7 ×10⁻⁶ cm/s. The IC50 against Gamma-secretase came to 0.00747 µM.

For the compound `N#CCCCCN([C@H](CCC(F)(F)F)C(N)=O)S(=O)(=O)c1ccc(Cl)cc1`, in data set [2], the apical-to-basolateral permeability (Papp A→B) was 24 ×10⁻⁶ cm/s. Also, the IC50 on Gamma-secretase was 0.0111 µM.

Take `NC(=O)[C@@H](CCC(F)(F)F)N(CCc1ncon1)S(=O)(=O)c1ccc(Cl)cc1`: the Papp A→B in data set [2] was 29.6 ×10⁻⁶ cm/s. In addition, half-maximal inhibition against Gamma-secretase (IC50) required 0.0244 µM.

With `C[C@]1(C#N)C[C@H](CN([C@H](CCC(F)(F)F)C(N)=O)S(=O)(=O)c2ccc(Cl)cc2)C1`, the Papp A→B in data set [2] stood at 21.8 ×10⁻⁶ cm/s. Moreover, inhibition on Gamma-secretase was half-maximal at 0.0587 µM (IC50).

On to `N#CCCN([C@H](CCC(F)(F)F)C(N)=O)S(=O)(=O)c1ccc(Cl)cc1`, for which the Papp A→B in data set [2] is 10.2 ×10⁻⁶ cm/s. The compound further displayed a concentration for half-maximal inhibition (IC50) on Gamma-secretase of 0.0225 µM.

As for `NC(=O)[C@@H](CCC(F)(F)F)N(CC1(c2ncon2)CC1)S(=O)(=O)c1ccc(Cl)cc1`, the apparent permeability from apical to basolateral (Papp A→B) in data set [2] was 16.4 ×10⁻⁶ cm/s. Besides, half-maximal inhibition at Gamma-secretase (IC50) required 0.0455 µM.

Consider `N#C[C@@H]1C[C@H]1CN([C@H](CCC(F)(F)F)C(N)=O)S(=O)(=O)c1ccc(Cl)cc1`, for which the apical-to-basolateral permeability (Papp A→B) in data set [2] was 9.94 ×10⁻⁶ cm/s. It took 0.0147 µM to reach half-maximal inhibition on Gamma-secretase (IC50).

Consider `N#Cc1ccc(CN([C@H](CCC(F)(F)F)C(N)=O)S(=O)(=O)c2ccc(Cl)cc2)cc1`, for which the efflux ratio in the data set on P-gp is 2.05. Also, the Selectivity Index in the data set listed under Homo sapiens came to 570. Besides, the solubility kinetic in data set [1] amounted to 44.5 µM (≈ 20.5 µg/mL). Further, the Papp A→B in data set [2] is 19.7 ×10⁻⁶ cm/s. Also, at Gamma-secretase, the IC50 was found to be 0.00104 µM.
